# Legend:
# [1] = Solubility at, pH 7.4; format: physicochemical; conditions: buffer, read-out: S
# Rattus norvegicus [2] = assay: Compound was evaluated in experiment 1 for High density lipoproteins at 1.0 (mg/kg) dose; format: functional
# Outline: (§1)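 Chronic model in male Sprague-Dawley rats (200-225 g). Rats were fed chow with peanut oil 5.5%, cholesterol 1.5% and cholic acid ad libitum for 2 weeks. Test article was given by gavage once daily (morning) in the second week, as a CMC/Tween aqueous suspension. Blood was taken by cardiac puncture under ether 24 h after the last dose. Plasma total, HDL and nonHDL cholesterol were measured with an Abbott VP analyzer using dextran sulfate precipitation, reported as mg/dL and % change from control. Controls were cholesterol-fed rats and rats switched to chow in week 2.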
# Rattus norvegicus [3] = assay: Compound was evaluated in experiment 2 for change in non High density lipoprotein at the doses at 30 (mg/kg) dose; format: functional
# Outline: (§2)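 Male Sprague-Dawley rats (200-225 g) were fed chow with peanut oil (5.5%), cholesterol (1.5%) and cholic acid (0.5%) ad libitum for 2 weeks. During week 2 they were gavaged daily each morning with compound in aqueous CMC/Tween suspension. Controls were fed the cholesterol diet for 2 weeks, or switched to chow for week 2. Rats were bled by cardiac puncture under ether 24 h post-dose. Plasma HDL-C was measured after dextran sulfate precipitation, along with nonHDL-C. Values are given in mg/dL and as % change from control.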
# Rattus norvegicus [4] = assay: Compound was evaluated in experiment 1 for High density lipoproteins at 10 (mg/kg) dose; format: functional; outline: as §1
# Rattus norvegicus [5] = assay: Compound was evaluated in experiment 1 for change in non High density lipoprotein at the doses at 1.0 (mg/kg) dose; format: functional; outline: as §1
# Rattus norvegicus [6] = assay: Compound was evaluated in experiment 1 for change in non High density lipoprotein at the doses at 0.3 (mg/kg) dose; format: functional; outline: as §1
# Rattus norvegicus [7] = assay: Compound was evaluated in experiment 1 for non High density lipoproteins at 3.0(mg/kg) dose; format: functional; outline: as §1
# Rattus norvegicus [8] = assay: Compound was evaluated in experiment 1 for Total cholesterol at 10 (mg/kg) dose; format: functional; parameters: unit not given beside the values; outline: as §1
# Rattus norvegicus [9] = assay: Compound was evaluated in experiment 1 for Total cholesterol at 0.3 (mg/kg) dose; format: functional; parameters: unit not given beside the values; outline: as §1
# Rattus norvegicus [10] = assay: Compound was evaluated in experiment 1 for Change in High density lipoproteins at 10 (mg/kg) dose; format: functional; outline: as §1
# Rattus norvegicus [11] = assay: Compound was evaluated in experiment 2 for High density lipoproteins at 30 (mg/kg) dose; format: functional; outline: as §1
# Rattus norvegicus [12] = assay: Compound was evaluated in experiment 2 for non High density lipoproteins at 30 (mg/kg) dose; format: functional; outline: as §2
# Rattus norvegicus [13] = assay: Compound was evaluated in experiment 2 for Total cholesterol at 30 (mg/kg) dose; format: functional; outline: as §1
# Rattus norvegicus [14] = assay: Compound was evaluated in experiment 1 for Change in High density lipoproteins at 1.0 (mg/kg) dose; format: functional; outline: as §1
# Rattus norvegicus [15] = assay: Compound was evaluated in experiment 1 for Total cholesterol at 1.0 (mg/kg) dose; format: functional; parameters: unit not given beside the values; outline: as §1
# Rattus norvegicus [16] = organism: Rattus norvegicus; assay: Percent change in total cholesterol in peanut oil (5.5%)-, cholic acid (0.3%)-, Cholesterol (1.5%)-fed rats after a single dose.; format: functional
# Outline: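 Male Sprague-Dawley rats (200-225 g), n=5-7/group, given a single oral dose at 4 p.m. as a suspension in 1.5% CMC/0.2% Tween-20 in water (50 mg/kg); controls received vehicle alone. The rats then had free access to chow with peanut oil, cholesterol and cholic acid. At 8 a.m. next day they were bled by cardiac puncture under ether, and serum total cholesterol was measured as % change versus controls (unpaired two-tailed t-test).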
# [17] = Solubility at, 0.1 N HCl; format: physicochemical; conditions: read-out: S
# Rattus norvegicus [18] = assay: Compound was evaluated in experiment 1 for change in non High density lipoprotein at the doses at 10 (mg/kg) dose; format: functional; outline: as §1
# Rattus norvegicus [19] = assay: Compound was evaluated in experiment 1 for Change in total cholesterol at 1.0 (mg/kg) dose; format: functional; outline: as §1
# Rattus norvegicus [20] = assay: Compound was evaluated in experiment 1 for Change in High density lipoproteins at 0.3 (mg/kg) dose; format: functional; outline: as §1
# Rattus norvegicus [21] = assay: Compound was evaluated in experiment 1 for High density lipoproteins at 3.0 (mg/kg) dose; format: functional; outline: as §1
# Rattus norvegicus [22] = assay: Compound was evaluated in experiment 1 for Change in total cholesterol at 3.0 (mg/kg) dose; format: functional; outline: as §1
# Rattus norvegicus [23] = assay: Compound was evaluated in experiment 1 for Change in total cholesterol at 10 (mg/kg) dose; format: functional; outline: as §1
# Rattus norvegicus [24] = assay: Compound was evaluated in experiment 1 for change in non High density lipoprotein at the doses at 3.0 (mg/kg) dose; format: functional; outline: as §1
# Rattus norvegicus [25] = assay: Compound was evaluated in experiment 2 for Change in High density lipoproteins at 30 (mg/kg) dose; format: functional; outline: as §1
# [26] = Solubility at, pH 4.0; format: physicochemical; conditions: buffer, read-out: S
# Rattus norvegicus [27] = assay: Compound was evaluated in experiment 2 for Change in total cholesterol at 30 (mg/kg) dose; format: functional; outline: as §1
# Rattus norvegicus [28] = assay: Compound was evaluated in experiment 1 for Total cholesterol at 3.0 (mg/kg) dose; format: functional; parameters: unit not given beside the values; outline: as §1
# Rattus norvegicus [29] = assay: Compound was evaluated in experiment 1 for Change in High density lipoproteins at 3.0 (mg/kg) dose; format: functional; outline: as §1
# Rattus norvegicus [30] = assay: Compound was evaluated in experiment 1 for non High density lipoproteins at 0.3 (mg/kg) dose; format: functional; outline: as §1
# Rattus norvegicus [31] = assay: Compound was evaluated in experiment 1 for non High density lipoproteins at 1.0 (mg/kg) dose; format: functional; outline: as §1
# Rattus norvegicus [32] = assay: Compound was evaluated in experiment 1 for Change in total cholesterol at 0.3 (mg/kg) dose; format: functional; outline: as §1
# Rattus norvegicus [33] = assay: Compound was evaluated in experiment 1 for High density lipoproteins at 0.3 (mg/kg) dose; format: functional; outline: as §1
# Rattus norvegicus [34] = assay: Compound was evaluated in experiment 1 for non High density lipoproteins at 10 (mg/kg) dose; format: functional; outline: as §1
# Rattus norvegicus [35] = assay: Compound was evaluated for the percentage change in total cholesterol in peanut oil (5.5%)-cholic acid (0.3%)-cholesterol (1.5%)-fed rat at 30 mg/kg; format: functional
# Rattus norvegicus [36] = assay: Compound was evaluated in experiment 2 for High density lipoproteins at 10 (mg/kg) dose; format: functional; outline: as §1
# Rattus norvegicus [37] = assay: Compound was evaluated in experiment 2 for change in non High density lipoprotein at the doses at 3 (mg/kg) dose; format: functional; outline: as §1
# Rattus norvegicus [38] = assay: Compound was evaluated in experiment 2 for Change in High density lipoproteins at 3 (mg/kg) dose; format: functional; outline: as §1
# Rattus norvegicus [39] = assay: Compound was evaluated in experiment 2 for Total cholesterol at 3 (mg/kg) dose; format: functional; outline: as §1
# [40] = target: T1, Acyl-CoA:cholesterol acyltransferase (Oryctolagus cuniculus, UniProt Q95214); assay: Tested for in vitro inhibition against Acyl coenzyme A:cholesterol acyltransferase of intestinal microsomes in cholesterol-fed rabbits; parameters: species or system Microsome
# T1 sequence (Q95214 whole entry): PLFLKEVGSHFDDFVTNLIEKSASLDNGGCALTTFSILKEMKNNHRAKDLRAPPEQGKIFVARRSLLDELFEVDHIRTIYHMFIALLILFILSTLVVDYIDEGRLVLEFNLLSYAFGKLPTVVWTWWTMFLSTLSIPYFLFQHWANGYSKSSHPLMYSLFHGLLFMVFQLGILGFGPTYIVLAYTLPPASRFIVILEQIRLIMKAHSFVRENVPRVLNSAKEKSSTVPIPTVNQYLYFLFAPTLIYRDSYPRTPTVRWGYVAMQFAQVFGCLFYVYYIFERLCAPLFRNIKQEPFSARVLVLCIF
# Outline: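 Microsomes were prepared from intestine of cholesterol-fed rabbits. ACAT activity was measured using [1-14C]oleoyl-CoA as substrate. Each determination was run in triplicate.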
# [41] = Compound was evaluated for the distribution coefficient at pH 7.4; format: physicochemical; conditions: octanol/water
# Rattus norvegicus [42] = assay: Compound was evaluated in experiment 2 for non High density lipoproteins at 10 (mg/kg) dose; format: functional; outline: as §2
# Rattus norvegicus [43] = assay: Compound was evaluated in experiment 2 for Total cholesterol at 10 (mg/kg) dose; format: functional; outline: as §1
# Rattus norvegicus [44] = assay: Compound was evaluated in experiment 2 for Change in High density lipoproteins at 1 (mg/kg) dose; format: functional; outline: as §1
# Rattus norvegicus [45] = assay: Compound was evaluated in experiment 2 for non High density lipoproteins at 3 (mg/kg) dose; format: functional; outline: as §2
# Rattus norvegicus [46] = assay: Compound was evaluated in experiment 2 for High density lipoproteins at 3 (mg/kg) dose; format: functional; outline: as §1
# Rattus norvegicus [47] = assay: Compound was evaluated in experiment 2 for Total cholesterol at 1 (mg/kg) dose; format: functional; outline: as §1
# Rattus norvegicus [48] = assay: Compound was evaluated in experiment 2 for change in non High density lipoprotein at the doses at 10 (mg/kg) dose; format: functional; outline: as §1
# Rattus norvegicus [49] = assay: Compound was evaluated in experiment 2 for High density lipoproteins at 1 (mg/kg) dose; format: functional; outline: as §1
# Rattus norvegicus [50] = assay: Compound was evaluated in experiment 2 for Change in total cholesterol at 3 (mg/kg) dose; format: functional; outline: as §1
# Rattus norvegicus [51] = assay: Compound was evaluated in experiment 2 for Change in total cholesterol at 10 (mg/kg) dose; format: functional; outline: as §1
# Rattus norvegicus [52] = assay: Compound was evaluated in experiment 2 for Change in High density lipoproteins at 10 (mg/kg) dose; format: functional; outline: as §1
# Rattus norvegicus [53] = assay: Compound was evaluated in experiment 2 for non High density lipoproteins at 1 (mg/kg) dose; format: functional; outline: as §2
compound,measurement,setting,value
CC(C)c1cccc(C(C)C)c1NC(=O)NCC1(c2ccc(N(C)C)cc2)CCCC1.Cl [NEVANIMIBE HYDROCHLORIDE],solubility,[1],< 50 µg/mL
same,HDL-C,Rattus norvegicus [2],15
same,Change non HDL-C,Rattus norvegicus [3],-80%
same,HDL-C,Rattus norvegicus [4],31
same,Change non HDL-C,Rattus norvegicus [5],-32%
same,Change non HDL-C,Rattus norvegicus [6],-22%
same,Non-HDL-C,Rattus norvegicus [7],235
same,TC,Rattus norvegicus [8],115
same,TC,Rattus norvegicus [9],252
same,Change HDL -C,Rattus norvegicus [10],167%
same,HDL-C,Rattus norvegicus [11],36
same,Non-HDL-C,Rattus norvegicus [12],56
same,TC,Rattus norvegicus [13],91
same,Change HDL -C,Rattus norvegicus [14],32%
same,TC,Rattus norvegicus [15],222
same,Delta TC,Rattus norvegicus [16],-77%
same,solubility,[17],6400 µg/mL
same,Change non HDL-C,Rattus norvegicus [18],-72%
same,Change TC,Rattus norvegicus [19],-29%
same,Change HDL -C,Rattus norvegicus [20],44%
same,HDL-C,Rattus norvegicus [21],16
same,Change TC,Rattus norvegicus [22],-20%
same,Change TC,Rattus norvegicus [23],-64%
same,Change non HDL-C,Rattus norvegicus [24],-23%
same,Change HDL -C,Rattus norvegicus [25],177%
same,solubility,[26],1330 µg/mL
same,Change TC,Rattus norvegicus [27],-69%
same,TC,Rattus norvegicus [28],251
same,Change HDL -C,Rattus norvegicus [29],38%
same,Non-HDL-C,Rattus norvegicus [30],235
same,Non-HDL-C,Rattus norvegicus [31],206
same,Change TC,Rattus norvegicus [32],-20%
same,HDL-C,Rattus norvegicus [33],17
same,Non-HDL-C,Rattus norvegicus [34],84
CC(C)c1cccc(C(C)C)c1NC(=O)NCC1(c2cccc(CN(C)C)c2)CCCC1,Change non HDL-C,Rattus norvegicus [3],-76%
same,Delta TC,Rattus norvegicus [35],-55%
same,HDL-C,Rattus norvegicus [36],23
same,HDL-C,Rattus norvegicus [11],33
same,Non-HDL-C,Rattus norvegicus [12],68
same,Change non HDL-C,Rattus norvegicus [37],-25%
same,TC,Rattus norvegicus [13],101
same,Change HDL -C,Rattus norvegicus [38],31%
same,Delta TC,Rattus norvegicus [16],-22%
same,TC,Rattus norvegicus [39],229
same,IC50,[40],63 nM
same,logD,[41],4.8
same,Non-HDL-C,Rattus norvegicus [42],177
same,Change HDL -C,Rattus norvegicus [25],154%
same,TC,Rattus norvegicus [43],200
same,Change HDL -C,Rattus norvegicus [44],8%
same,Non-HDL-C,Rattus norvegicus [45],212
same,HDL-C,Rattus norvegicus [46],17
same,TC,Rattus norvegicus [47],292
same,Change non HDL-C,Rattus norvegicus [48],-38%
same,Change TC,Rattus norvegicus [27],-66%
same,HDL-C,Rattus norvegicus [49],14
same,Change TC,Rattus norvegicus [50],-23%
same,Change TC,Rattus norvegicus [51],-33%
same,Change HDL -C,Rattus norvegicus [52],77%
same,Non-HDL-C,Rattus norvegicus [53],278
